Only some compounds are listed: those with a hit (about 5.8% of all), similar ones and a draw of the others.
IDH1 mut inh: inhibitors of human IDH1 R132H; 70,000 compounds, 0.18% hits; O75874; inhibition, % at 10 µM; IDH1 R132H reductase, diaphorase/resazurin fluorescence, 60 min; in the data active means inhibition above about 34%; inconclusive means no clear call, values can overlap the other calls; inactive means below about 11%;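 further: 0% = DMSO and 100% = no enzyme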
KDM4C inh: inhibitors of human demethylase GASC-1 KDM4C. GST-KDM4C 2-372, H3K9me3 peptide, LANCE TR-FRET. inhibition, % at 12.5 µM. AID 720574. 96,000 compounds, 0.15% hits. Q9H3R0;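 active means mean replicate inhibition above about 25%, with at least 55% of replicates also reaching it, limit read from the data, passing the limit was not always enough; inconclusive means only one of those two conditions met; inactive means neither condition met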
Target sequence (Q9H3R0 2-372 limits assumed): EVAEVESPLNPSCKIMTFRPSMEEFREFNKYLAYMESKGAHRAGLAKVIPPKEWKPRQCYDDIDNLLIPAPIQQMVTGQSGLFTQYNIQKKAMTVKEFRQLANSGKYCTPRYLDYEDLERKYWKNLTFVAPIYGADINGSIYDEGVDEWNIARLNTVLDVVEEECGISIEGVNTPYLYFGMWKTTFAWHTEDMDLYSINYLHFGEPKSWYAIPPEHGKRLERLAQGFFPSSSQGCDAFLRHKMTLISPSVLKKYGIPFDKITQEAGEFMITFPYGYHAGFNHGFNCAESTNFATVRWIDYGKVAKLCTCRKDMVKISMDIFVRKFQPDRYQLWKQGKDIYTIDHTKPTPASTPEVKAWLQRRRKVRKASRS
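System – N-terminal GST-fused human GASC-1 (KDM4C) fragment, residues 2-372 · Input – enzyme final amount 10 nM · Technique – LANCE TR-FRET, Eu antibody, ULight-streptavidin, EDTA, ex 340 nm, em 618/671 nm · Medium – HEPES buffer, pH 7.5, plus ascorbate · Incubation – enzyme reaction 30 min, then detection 60 min, both room temperature · Reagent – H3K9me3 peptide with Fe(II)/2OG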
T cruzi growth-1: blocks T. cruzi growth in NIH3T3 culture; T. cruzi beta-gal in NIH3T3, GalScreen luminescence, 90 h; inhibition, % at 8.34 µM; 77,000 compounds, 5.9% hits; AID 624255;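 active means mean inhibition above about 93%, with at least 55% of replicates each passing it, limit read from the data, passing the limit was not always enough; inconclusive means only one of those two conditions holds; inactive means neither condition holds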
Pf Dd2 growth: P. falciparum Dd2 growth inhibition | SYBR Green, 72 h; hits give low values | activity change, % at 10 µM | 94,000 compounds, 2.3% hits | AID 1159554; in the data active means activity change below about -80%; inconclusive means no clear call, values can overlap the other calls
T cruzi growth-2: inhibitors of T. cruzi proliferation; shares compounds with T cruzi growth-1; T. cruzi beta-gal in NIH3T3, GalScreen luminescence, 90 h; 5,600 compounds, 72% hits; inhibition, % at 8.35 µM;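 active means mean replicate inhibition above about 95% and at least 55% of replicates individually reaching it, limit read from the data; inconclusive means only one of the two criteria is met; inactive means neither criterion is met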
T cruzi growth-3: Trypanosoma cruzi proliferation inhibition | shares compounds with T cruzi growth-1 | T. cruzi beta-gal in NIH3T3, GalScreen luminescence, 90 h | inhibition, % at 2.09 µM | 5,600 compounds, 21% hits | AID 651740;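 active means mean inhibition above about 95%, with at least 55% of replicates also reaching it, limit read from the data; inconclusive means meets just one of the two conditions; inactive means meets neither condition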;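 further: plate controls were neutral control median for no effect and positive control median for full effect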
NIH3T3 tox: cytotoxicity in mouse NIH/3T3 fibroblasts | shares compounds with T cruzi growth-1 | NIH/3T3 viability, CellTiter-Glo ATP luminescence, 90 h | cytotoxicity (signal decrease), % at 8.35 µM | 5,600 compounds, 14% hits | AID 651742;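 active means mean signal decrease across replicates above about 35% based on untreated-well scatter, with enough replicates individually passing, limit read from the data; inconclusive means no rule stated though some were filed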;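 further: 0% = median of neutral control wells and 100% = median of positive control wells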
3T3 cytotox 2: kills mouse NIH/3T3 fibroblasts; shares compounds with T cruzi growth-1; 5,600 compounds, 56% hits; NIH/3T3 viability, CellTiter-Glo ATP luminescence, 90 h; inhibition, % at 24.9 µM; AID 651744;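 active means mean loss of cell viability signal at or above a set limit, and enough replicates individually reaching it; inconclusive means meets only the mean limit or only the replicate share; inactive means meets neither condition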;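 further: 0% = median of neutral control wells and 100% = median of positive control wells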
* hit, by the source's call; ? = inconclusive; . = no result shown.

SMILES	IDH1 mut inh	KDM4C inh	T cruzi growth-1	Pf Dd2 growth	T cruzi growth-2	T cruzi growth-3	NIH3T3 tox	3T3 cytotox 2
CC(C)C#Cc1ccc([C@@H]2[C@@H](CO)N3CCCCN(CC4CC4)C[C@H]23)cc1	.	0	108*	-58	108*	74	36*	90*
C[C@H](CO)N1C[C@H](C)[C@@H](CN(C)Cc2ccccc2)Oc2ccc(NC(=O)NC3CCCCC3)cc2C1=O	.	4	-9	6	.	.	.	.
C[C@H](CO)N1C[C@H](C)[C@@H](CN(C)CC2CCCCC2)OCCCC[C@H](C)Oc2ccc(NC(=O)Nc3ccccc3)cc2C1=O	1	0	93	-60	.	.	.	.
O=C(C[C@H]1CC[C@H]2[C@@H](COC[C@@H](O)CN2CCC(F)(F)F)O1)NCc1ccc(Oc2ccccc2)cc1	.	-1	108*	.	85	11	39*	12
CCC(C)C(Nc1ncnc2c1oc1ccccc12)C(=O)O (stereo not given)	0	.	.	.	.	.	.	.
C[C@@H]1CCCCO[C@@H](CN(C)CC2CCCCC2)[C@@H](C)CN([C@@H](C)CO)C(=O)c2cc(NC(=O)Nc3ccc(F)cc3)ccc2O1	2	0	119*	-77	103*	93	30	104*
COc1ccc(NC(=O)Nc2ccc3c(c2)C(=O)N([C@H](C)CO)C[C@H](C)[C@@H](CN(C)Cc2ccc(Cl)c(Cl)c2)OCCCC[C@H](C)O3)cc1	.	0	123*	-18	?	116*	14	8
C[C@@H]1CCCCO[C@H](CN(C)S(=O)(=O)c2ccc(F)cc2)[C@H](C)CN([C@@H](C)CO)C(=O)c2cc(NS(=O)(=O)c3ccc(Cl)cc3)ccc2O1	.	0	92	-16	.	.	.	.
C=C[C@]1(C)C=C2CCC3C(C)(CCC[C@@]3(C)C(=O)O)C2CC1 (stereo not given in full)	0	.	.	.	.	.	.	.
C[C@@H]1CN([C@H](C)CO)C(=O)Cc2cc(NC(=O)CCN3CCOCC3)ccc2O[C@H]1CN(C)C(=O)Nc1ccc(F)cc1	2	0	99*	20	61	25	7	7
CO[C@@H](CN(C)S(=O)(=O)c1ccc(C)cc1)[C@@H](C)CN(Cc1ccccc1Cl)[C@H](C)CO	0	0	100*	-36	95*	32	?	51*
CC(C)C#Cc1ccc([C@H]2[C@H](CO)N3CCCCN(S(=O)(=O)Cc4ccccc4)C[C@@H]23)cc1	.	0	109*	-17	106*	66	20	104*
C[C@H]1CN([C@@H](C)CO)C(=O)c2cc(/C=C/c3ccccc3)cnc2O[C@H]1CN(C)Cc1ccccc1F	0	-1	116*	-48	104*	95	18	41*
COc1ccc(C(NC(=O)c2ccccc2)c2ccc3cccnc3c2O)c(OC)c1 (stereo not given)	1	.	.	.	.	.	.	.
CN(C)c1ccc2c(c1)[C@H]1C[C@H](CC(=O)NCc3ccc(-c4ccccc4)cc3)O[C@@H](CO)[C@H]1O2	-1	4	114*	-37	110*	102*	5	4
CCn1c(O)c(/C=C2/C=CC=N2)c(=O)[nH]c1=S	0	.	.	.	.	.	.	.
C[C@@H]1CCCCO[C@H](CN(C)S(=O)(=O)c2ccc(F)cc2)[C@H](C)CN([C@H](C)CO)C(=O)c2cc(NC(=O)C3CCCCC3)ccc2O1	-2	0	?	-79	112*	60	-5	11
C[C@H](CO)N1C[C@H](C)[C@@H](CN(C)C(=O)Nc2cccc(C(F)(F)F)c2)OCc2ccccc2-c2ccccc2C1=O	0	2	51	-65	.	.	.	.
CCCN1[C@H](C(=O)N(C)C)[C@@H](CO)[C@@H]2Cn3c(ccc(/C=C/c4ccccc4)c3=O)[C@@H]21	.	3	34	.	.	.	.	.
C[C@@H]1CCCCO[C@@H](CN(C)C(=O)CCC(F)(F)F)[C@H](C)CN([C@@H](C)CO)C(=O)c2cc(N(C)C)ccc2O1	-4	6	?	-3	50	64	-29	-18
CSc1nc(SCC(=O)Nc2cccc(C)c2)c2c3c(sc2n1)CCCC3	0	.	.	.	.	.	.	.
C[C@H]1CN([C@@H](C)CO)C(=O)Cc2cc(NC(=O)C3CC3)ccc2O[C@@H]1CN(C)Cc1ccc(-c2ccccc2)cc1	3	0	92	-20	.	.	.	.
C[C@@H]1CCCCO[C@@H](CN(C)Cc2ccc3c(c2)OCO3)[C@H](C)CN([C@H](C)CO)C(=O)c2cc(NC(=O)Nc3ccc(C(F)(F)F)cc3)ccc2O1	.	-2	119*	-69	102*	110*	32	104*
C[C@@H]1CCCCO[C@@H](CN(C)S(=O)(=O)c2ccccc2)[C@@H](C)CN([C@H](C)CO)C(=O)c2cc(NC(=O)Nc3ccc(F)cc3)ccc2O1	.	1	87	-71	.	.	.	.
COc1ccc2c3c(n(C)c2c1)[C@H](CO)N(CC1CC1)CC31CCN(C(=O)Nc2ccccc2)CC1	.	-1	.	-65	.	.	.	.
SMILES	IDH1 mut inh	KDM4C inh	T cruzi growth-1	Pf Dd2 growth	T cruzi growth-2	T cruzi growth-3	NIH3T3 tox	3T3 cytotox 2
C[C@@H]1CN([C@H](C)CO)S(=O)(=O)c2ccc(C#Cc3ccccn3)cc2O[C@H]1CN(C)Cc1ccc(F)cc1	0	-12	127*	-29	104*	91	29	93*
C[C@H]1CN([C@@H](C)CO)C(=O)c2cc(NC(=O)C3CC3)ccc2O[C@H]1CN(C)Cc1ccc(C(=O)Nc2ccccc2N)cc1	0	-1	.	-53	.	.	.	.
CC(C)CC#Cc1ccc2c(c1)O[C@@H](CN(C)C(=O)NC(C)C)[C@@H](C)CN([C@@H](C)CO)S2(=O)=O	0	-2	55	-3	.	.	.	.
C[C@H](CO)N1C[C@H](C)[C@@H](CN(C)C(=O)C2CCC2)Oc2cc(C#CC3CC3)ccc2S1(=O)=O	-2	-2	76	-35	.	.	.	.
O=C(C[C@H]1CC[C@@H]2[C@H](COC[C@H](O)CN2CCc2ccccc2)O1)NCc1ccc(Oc2ccccc2)cc1	.	1	103*	-8	102*	95	0	107*
COc1cccc(-c2ccc([C@H]3[C@@H](CO)N4CCCCN(C(=O)c5ccc6c(c5)OCO6)C[C@@H]34)cc2)c1	.	-1	95	25	.	.	.	.
C[C@@H]1CCCCO[C@@H](CN(C)C(=O)Nc2ccc3c(c2)OCO3)[C@@H](C)CN([C@H](C)CO)C(=O)c2cc(NC(=O)CCCN(C)C)ccc2O1	.	0	111*	9	?	12	5	7
Cc1ccc(NC(=O)CSc2nc3ccccc3c(=O)n2-c2cccc(C(F)(F)F)c2)c(C)c1	0	.	.	.	.	.	.	.

High-throughput results from PubChem.
